Converted amounts (≈) assume the structure as drawn.
What was measured:
HeLa = experiment: Cytotoxicity against human HeLa cells assessed as reduction in cell viability incubated for 72 hrs by SRB assay; assay type: toxicity, cell-based
[1] = system: Mycobacteroides abscessus; experiment: Antibacterial activity against Mycobacterium abscessus ATCC 19977 expressing tomato RFP assessed as bacterial growth inhibition incubated for 3 days in 7H9 medium by RFP fluorescence based broth microdilution method; assay type: functional; settings: ATCC 19977, 72 h, time 3 day
Method in brief: (§1)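 Broth microdilution in 7H9 with 10 % ADS and 0.05 % Tween 80. Twofold nine-point dilution series. Inoculum 5 x 10⁵ cells/mL taken from a mid-log preculture. Incubation at 37 °C, 3 days for M. smegmatis and M. abscessus, 5 days for M. intracellulare. Read-out by RFP fluorescence (ex 544/em 590 nm). Controls were 1 % DMSO and 100 μM amikacin. MIC₉₀ from duplicates, averaged.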

A-375 = experiment: Cytotoxicity against human A-375 cells assessed as reduction in cell viability incubated for 72 hrs by SRB assay; assay type: toxicity, cell-based
[2] = system: Mycobacteroides abscessus; experiment: Bactericidal activity against Mycobacterium abscessus ATCC 19977 assessed as reduction in viable bacteria at 6.25 uM incubated for 4 days by microplate dilution assay relative to control; assay type: functional; settings: time 4 day
[3] = system: Mycobacteroides abscessus; experiment: Antibacterial activity against Mycobacterium abscessus ATCC 19977 expressing tomato RFP infected in human THP-1 cells assessed as bacterial growth inhibition incubated for 4 days in RPMI medium by RFP fluorescence based assay; assay type: functional; settings: ATCC 19977, 96 h, time 4 day
Method in brief: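 RFP M. abscessus washed, moved into RPMI, filtered through 5 µm and opsonised with 10 % human serum for 30 min. THP-1 cells infected at MOI 5:1 with PMA 40 ng/mL for 4 h at 37 °C, then washed. Infected cells (1x10⁵/well) given a ten-point twofold series. Incubated 4 days at 37 °C, 5 % CO₂. Cells PFA-fixed and DAPI-stained. RFP quantified by imaging. Controls were DMSO and 1.5 µM bedaquiline. Duplicate.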

A2780 = experiment: Cytotoxicity against human A2780 cells assessed as reduction in cell viability incubated for 72 hrs by SRB assay; assay type: toxicity, cell-based
[4] = (§2) Cytotoxicity against mouse NIH3T3 cells assessed as reduction in cell viability incubated for 72 hrs by SRB assay; assay type: toxicity, cell-based; settings: mouse, NIH3T3 cells
[5] = Stability in mouse plasma at 1 uM measured over 120 mins by HPLC-MS/MS analysis; assay type: ADME, cell-free; settings: 2 h
[6] = system: Mycobacterium intracellulare; experiment: Antibacterial activity against Mycobacterium intracellulare ATCC 35761 expressing tomato RFP assessed as bacterial growth inhibition incubated for 5 days in 7H9 medium by RFP fluorescence based broth microdilution method; assay type: functional; settings: ATCC 35761, 120 h, time 5 day; method in brief: as §1
[7] = Kinetic solubility of compound in PBS at 0.78 to 500 uM measured immediately by nephelometric method; assay type: physicochemical; settings: buffer, dose 0.78-500 µM
Method in brief: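 DMSO stocks prediluted in DMSO, then diluted 1:50 into PBS (2 % DMSO final) and read immediately by nephelometry at 0.78–500 μM; blank-corrected data fitted by segmental regression; quadruplicates from one stock.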

[8] = system: Mycolicibacterium smegmatis; experiment: Antibacterial activity against Mycobacterium smegmatis mc2 155 expressing tomato RFP assessed as bacterial growth inhibition incubated for 3 days in 7H9 medium by RFP fluorescence based broth microdilution method; assay type: functional; settings: mc2 155, 72 h, time 3 day; method in brief: as §1
[9] = system: Mycobacteroides abscessus; experiment: Antibacterial activity against Mycobacterium abscessus Bamboo harboring inactive clarithromycin-sensitive erm41 C28 sequevar assessed as bacterial growth inhibition incubated for 3 days in 7H9 medium by optical density based method; assay type: functional; settings: 72 h, time 3 day
[10] = system: Mycobacteroides abscessus; experiment: Antibacterial activity against Mycobacterium abscessus ATCC 19977 expressing tomato RFP assessed as bacterial growth inhibition incubated for 3 days in MHII medium by RFP fluorescence based broth microdilution method; assay type: functional; settings: ATCC 19977, 72 h, time 3 day
Method in brief: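 Broth microdilution in MHII broth with 0.05 % Tween 80, against the RFP-expressing strain. Twofold nine-point dilution series. Inoculum 5 x 10⁵ cells/mL from a mid-log preculture. Incubated 3 days at 37 °C. Read-out by RFP fluorescence (ex 544/em 590 nm). Controls were 1 % DMSO and 100 μM amikacin. MIC₉₀ from duplicates, averaged.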

[11] = system: Mycobacteroides abscessus; experiment: Bactericidal activity against Mycobacterium abscessus ATCC 19977 assessed as reduction in viable bacteria at 3.13 uM incubated for 4 days by microplate dilution assay relative to control; assay type: functional; settings: time 4 day
Method in brief: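 After 4 days in the microplate dilution assay, 10 µl samples (undiluted or 1:100) were plated on 7H10 with glycerol, ADS and 400 µg/mL hygromycin. Colonies counted after 4 days at 37 °C. Done in triplicate. CFU/mL compared with the inoculum counted before incubation.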

HT-29 = experiment: Cytotoxicity against human HT-29 cells assessed as reduction in cell viability incubated for 72 hrs by SRB assay; assay type: toxicity, cell-based
MCF7 = experiment: Cytotoxicity against human MCF7 cells assessed as reduction in cell viability incubated for 72 hrs by SRB assay; assay type: toxicity, cell-based
[12] = Metabolic stability in pooled human liver microsomes assessed as half life at 2 uM measured over 40 mins in presence of NADPH-cofactor system by HPLC-MS/MS analysis; assay type: ADME, Microsome
Method in brief: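 Pooled mixed-gender human liver microsomes at 0.42 mg protein/mL in 100 mM phosphate pH 7.4 with MgCl₂ and an NADPH-regenerating system. Test compound 2 μM, 1.6 % solvent, at 37 °C. Five time points over 40 min, stopped with acetonitrile, analysed by HPLC-MS/MS. t1/2 from the slope of ln(AUC) versus time. Controls lacked NADPH. Duplicates.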

[13] = system: Mycobacteroides abscessus; experiment: Antibacterial activity against MMV688845-resistant Mycobacterium abscessus Bamboo 845R-2.1 harboring rpoB/beta subunit P473L mutation assessed as bacterial growth inhibition incubated for 3 days by optical density based analysis; assay type: functional; settings: Bamboo 845R-2.1, 72 h, time 3 day
Method in brief: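 Tenfold-point twofold dilution series in 7H9, final DMSO 1 %. Final ranges typically 50–0.098 or 6.25–0.012 μM. Mid-log culture added to an initial OD₆₀₀ of 0.05 (5*10⁶ CFU/mL). Incubated 3 days at 37 °C with shaking at 110 rpm. Growth taken as OD₆₀₀ on day 3 minus day 0, as % of drug-free wells. MIC₉₀ read visually from the curves. Clarithromycin as control. Two biological replicates, averaged.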

[14] = system: Mycobacterium tuberculosis; experiment: Antibacterial activity against Mycobacterium tuberculosis H37Rv ATCC 27294 assessed as bacterial growth inhibition incubated for 7 days in 7H9 medium by optical density based microplate reader analysis; assay type: functional; settings: H37Rv ATCC 27294, 168 h, time 7 day
Method in brief: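 Compounds serially diluted in flat-bottom 96-well plates. Mid-log culture mixed in to a final OD₆₀₀ of 0.05. Sealed plates incubated in humidified boxes at 37 °C for 7 days with shaking at 80 rpm. Turbidity read at 600 nm. MIC₉₀ taken from dose–response curves. Two biological replicates, averaged.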

[15] = Stability in human plasma at 1 uM measured over 120 mins by HPLC-MS/MS analysis; assay type: ADME, cell-free; settings: 2 h
NIH3T3 = experiment: as §2; assay type: toxicity, cell-based; settings: nih3t3
HEK293 = experiment: Cytotoxicity against HEK293 cells assessed as reduction in cell viability incubated for 72 hrs by SRB assay; assay type: toxicity, cell-based, Homo sapiens

SMILES	EC50 (HeLa)	MIC90 [1]	EC50 (A-375)	Activity [2]	MIC50 [3]	MIC90 [3]	EC50 (A2780)	EC50 at 72 h [4]	MIC90 [6]	Kinetic_solubility [7]	MIC90 [8]	MIC50 [9]	MIC90 [9]	MIC90 [10]	Activity [11]	EC50 (HT-29)	EC50 (MCF7)	MIC90 [14]	EC50 (NIH3T3)	EC50 (HEK293)	further results
O=C(N[C@H](Cc1ccccc1)C(=O)Nc1ccccc1N1CCS(=O)(=O)CC1)c1ccccc1F	> 30 µM	0.78 µM (≈ 0.387 µg/mL)	> 30 µM	99%	0.39 µM (≈ 0.193 µg/mL)	6.25 µM (≈ 3.1 µg/mL)	> 30 µM	> 30 µM	0.05 µM (≈ 0.0248 µg/mL)	64 µM	0.78 µM (≈ 0.387 µg/mL)	0.23 µM (≈ 0.114 µg/mL)	4.3 µM (≈ 2.13 µg/mL)	1.56 µM (≈ 0.773 µg/mL)	95%	> 30 µM	> 30 µM	0.2 µM (≈ 0.0991 µg/mL)			Stability [5]: Stable; t1/2 [12]: 1.5 min; MIC90 [13]: 42 µM (≈ 20.8 µg/mL); Stability [15]: Stable
O=C(N[C@H](Cc1ccccc1)C(=O)Nc1cc(F)ccc1N1CCS(=O)(=O)CC1)c1ccccc1F	> 30 µM	3.13 µM (≈ 1.61 µg/mL)	> 30 µM		0.39 µM (≈ 0.2 µg/mL)	3.13 µM (≈ 1.61 µg/mL)	23.2 µM		0.1 µM (≈ 0.0514 µg/mL)	32 µM	1.56 µM (≈ 0.801 µg/mL)	0.4 µM (≈ 0.205 µg/mL)	4.5 µM (≈ 2.31 µg/mL)	3.13 µM (≈ 1.61 µg/mL)		> 30 µM	25.9 µM	0.78 µM (≈ 0.401 µg/mL)	24.2 µM	> 30 µM	
O=C(N[C@H](Cc1ccccc1)C(=O)Nc1cc(F)ccc1N1CCS(=O)(=O)CC1)c1cccs1	> 30 µM	6.25 µM (≈ 3.14 µg/mL)	> 30 µM		0.39 µM (≈ 0.196 µg/mL)	3.13 µM (≈ 1.57 µg/mL)	24 µM		0.2 µM (≈ 0.1 µg/mL)	70 µM	1.56 µM (≈ 0.783 µg/mL)	0.43 µM (≈ 0.216 µg/mL)	6.5 µM (≈ 3.26 µg/mL)	3.13 µM (≈ 1.57 µg/mL)		> 30 µM	23.2 µM	0.78 µM (≈ 0.391 µg/mL)	26.9 µM	> 30 µM	
O=C(N[C@H](Cc1ccccc1)C(=O)Nc1ccccc1N1CC[S+]([O-])CC1)c1cccs1	> 30 µM	3.13 µM (≈ 1.46 µg/mL)	> 30 µM	99%	3.13 µM (≈ 1.46 µg/mL)	25 µM (≈ 11.7 µg/mL)	> 30 µM	> 30 µM	0.1 µM (≈ 0.0468 µg/mL)	271 µM	1.56 µM (≈ 0.729 µg/mL)	0.33 µM (≈ 0.154 µg/mL)	2 µM (≈ 0.935 µg/mL)	6.25 µM (≈ 2.92 µg/mL)	58%	> 30 µM	> 30 µM	0.4 µM (≈ 0.187 µg/mL)		> 30 µM	MIC90 [13]: > 100 µM
O=C(N[C@H](Cc1ccccc1)C(=O)Nc1ccccc1N1CC[S+]([O-])CC1)c1ccccc1F	> 30 µM	6.25 µM (≈ 3 µg/mL)	> 30 µM	99%	0.78 µM (≈ 0.374 µg/mL)	12.5 µM (≈ 5.99 µg/mL)	> 30 µM	> 30 µM	0.1 µM (≈ 0.048 µg/mL)	431 µM		0.4 µM (≈ 0.192 µg/mL)	2.1 µM (≈ 1.01 µg/mL)	3.13 µM (≈ 1.5 µg/mL)	81%	> 30 µM	> 30 µM			> 30 µM	MIC90 [13]: 100 µM (≈ 48 µg/mL)
O=C(N[C@H](Cc1ccccc1)C(=O)Nc1cc(F)ccc1N1CCSCC1)c1ccccc1F	28.3 µM	25 µM (≈ 12 µg/mL)	29.4 µM		3.13 µM (≈ 1.51 µg/mL)	100 µM (≈ 48.2 µg/mL)	28.3 µM		0.78 µM (≈ 0.376 µg/mL)	31 µM	6.25 µM (≈ 3.01 µg/mL)	1.15 µM (≈ 0.554 µg/mL)	12 µM (≈ 5.78 µg/mL)	25 µM (≈ 12 µg/mL)		> 30 µM	> 30 µM	1.56 µM (≈ 0.751 µg/mL)	28.5 µM		
O=C(N[C@H](Cc1cccs1)C(=O)Nc1ccccc1N1CCOCC1)c1cccs1	> 30 µM	12.5 µM (≈ 5.52 µg/mL)	> 30 µM		12.5 µM (≈ 5.52 µg/mL)	> 100 µM	29.5 µM		1.56 µM (≈ 0.689 µg/mL)	41 µM	1.56 µM (≈ 0.689 µg/mL)	2.4 µM (≈ 1.06 µg/mL)	9 µM (≈ 3.97 µg/mL)	12.5 µM (≈ 5.52 µg/mL)		29.8 µM	> 30 µM	6.25 µM (≈ 2.76 µg/mL)	29 µM		
